In article PMC5615865 (Research in Pharmaceutical Sciences, 2017) one finds IC50 and pKa data, which are given here for two compounds.

One data set concerns the target Jack bean urease (Canavalia ensiformis, UniProt P07374). In words: Urease inhibitory assay. The format is biochemical. Particulars: urea 25 mM, pH 7.4, 37°C, triplicate. Put shortly:
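Enzyme solution (2 mg/mL stock) was mixed with urea and test compound at various concentrations in 100 mM sodium phosphate, pH 7.4, then incubated 30 min at 37°C. An aliquot was taken into phenol–nitroprusside and alkaline hypochlorite–NaOH reagents and incubated a further 30 min at 37°C, and A625 was read. % inhibition was calculated against the solvent-plus-enzyme control, and IC50 was fitted. Run in triplicate with a hydroxyurea standard.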

For data set [1] the following is noted: no reference given; cited from earlier work.

Chain of Jack bean urease (P07374 whole entry, looked up): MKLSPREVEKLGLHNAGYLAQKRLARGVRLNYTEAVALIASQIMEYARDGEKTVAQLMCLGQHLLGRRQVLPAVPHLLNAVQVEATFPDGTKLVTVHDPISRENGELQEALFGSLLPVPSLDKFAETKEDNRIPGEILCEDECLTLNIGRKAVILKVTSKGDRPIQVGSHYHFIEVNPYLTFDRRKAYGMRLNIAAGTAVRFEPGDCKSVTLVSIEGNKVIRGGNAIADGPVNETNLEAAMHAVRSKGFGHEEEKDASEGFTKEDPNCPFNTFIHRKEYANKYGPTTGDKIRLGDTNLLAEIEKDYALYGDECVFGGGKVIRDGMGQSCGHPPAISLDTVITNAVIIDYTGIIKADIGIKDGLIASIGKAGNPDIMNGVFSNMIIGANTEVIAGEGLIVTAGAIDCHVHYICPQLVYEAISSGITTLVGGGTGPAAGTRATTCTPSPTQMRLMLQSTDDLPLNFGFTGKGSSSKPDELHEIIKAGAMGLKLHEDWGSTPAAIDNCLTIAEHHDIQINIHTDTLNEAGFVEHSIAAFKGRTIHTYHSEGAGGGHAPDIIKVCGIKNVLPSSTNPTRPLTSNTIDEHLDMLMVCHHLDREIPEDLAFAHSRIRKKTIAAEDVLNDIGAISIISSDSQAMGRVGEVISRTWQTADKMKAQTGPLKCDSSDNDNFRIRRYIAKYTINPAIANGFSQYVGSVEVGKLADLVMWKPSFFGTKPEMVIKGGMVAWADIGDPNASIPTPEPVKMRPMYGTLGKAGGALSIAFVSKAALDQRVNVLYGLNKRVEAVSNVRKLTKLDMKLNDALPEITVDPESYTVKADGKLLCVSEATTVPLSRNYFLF

`NC(=O)NO` [hydroxyurea] yielded an IC50 at Jack bean urease of 100 µM.
`COC(=O)CC(C)=O` [methyl acetoacetate]: the pKa in data set [1] was 11.0.

As a reminder, the IC50 is the point on the concentration scale where inhibition reaches its midpoint. A low value points to higher potency. As a reminder, the pKa is the negative logarithm of the acid dissociation constant.
